# Measured values: PubChem BioAssay AID489031 (Sanford-Burnham Center for Chemical Genomics, 2010)
# Hit rate of the full screen: of about 330,000 compounds, about 1,000 (0.3%) were called active. The full list was thinned out, with actives kept by preference. Values without a mark were called inactive.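 Rule for the calls: active = activity change at or below -40% at 20 µM; inactive = the rest.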
# Target: Apoptotic protease-activating factor 1 (Homo sapiens) (UniProt O14727)
# Assay: enhancers of Apaf-1-driven caspase-3 activation – biochemical, DEVD-Rh110 fluorescence, uHTS, primary screen (AID 489031)
# Settings: Apaf-1 apoptosome caspase-3 activation, at 20 µM, active compounds read low
# Method in brief: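 Assay system – biochemical Apaf-1 apoptosome reconstitution · Medium – 20 mM HEPES buffer, pH 7.5, containing CHAPS and BSA · Incubation – 30 min preincubation, 50 min reaction, room temperature · Measured by – Caspase-3-released Rh110 fluorescence, 540 nm emission, 480 nm excitation · Read-out – Caspase-3 cleavage activity downstream of Apaf-1 activation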
# Sequence of Apoptotic protease-activating factor 1 (Homo sapiens) (O14727 whole entry, looked up): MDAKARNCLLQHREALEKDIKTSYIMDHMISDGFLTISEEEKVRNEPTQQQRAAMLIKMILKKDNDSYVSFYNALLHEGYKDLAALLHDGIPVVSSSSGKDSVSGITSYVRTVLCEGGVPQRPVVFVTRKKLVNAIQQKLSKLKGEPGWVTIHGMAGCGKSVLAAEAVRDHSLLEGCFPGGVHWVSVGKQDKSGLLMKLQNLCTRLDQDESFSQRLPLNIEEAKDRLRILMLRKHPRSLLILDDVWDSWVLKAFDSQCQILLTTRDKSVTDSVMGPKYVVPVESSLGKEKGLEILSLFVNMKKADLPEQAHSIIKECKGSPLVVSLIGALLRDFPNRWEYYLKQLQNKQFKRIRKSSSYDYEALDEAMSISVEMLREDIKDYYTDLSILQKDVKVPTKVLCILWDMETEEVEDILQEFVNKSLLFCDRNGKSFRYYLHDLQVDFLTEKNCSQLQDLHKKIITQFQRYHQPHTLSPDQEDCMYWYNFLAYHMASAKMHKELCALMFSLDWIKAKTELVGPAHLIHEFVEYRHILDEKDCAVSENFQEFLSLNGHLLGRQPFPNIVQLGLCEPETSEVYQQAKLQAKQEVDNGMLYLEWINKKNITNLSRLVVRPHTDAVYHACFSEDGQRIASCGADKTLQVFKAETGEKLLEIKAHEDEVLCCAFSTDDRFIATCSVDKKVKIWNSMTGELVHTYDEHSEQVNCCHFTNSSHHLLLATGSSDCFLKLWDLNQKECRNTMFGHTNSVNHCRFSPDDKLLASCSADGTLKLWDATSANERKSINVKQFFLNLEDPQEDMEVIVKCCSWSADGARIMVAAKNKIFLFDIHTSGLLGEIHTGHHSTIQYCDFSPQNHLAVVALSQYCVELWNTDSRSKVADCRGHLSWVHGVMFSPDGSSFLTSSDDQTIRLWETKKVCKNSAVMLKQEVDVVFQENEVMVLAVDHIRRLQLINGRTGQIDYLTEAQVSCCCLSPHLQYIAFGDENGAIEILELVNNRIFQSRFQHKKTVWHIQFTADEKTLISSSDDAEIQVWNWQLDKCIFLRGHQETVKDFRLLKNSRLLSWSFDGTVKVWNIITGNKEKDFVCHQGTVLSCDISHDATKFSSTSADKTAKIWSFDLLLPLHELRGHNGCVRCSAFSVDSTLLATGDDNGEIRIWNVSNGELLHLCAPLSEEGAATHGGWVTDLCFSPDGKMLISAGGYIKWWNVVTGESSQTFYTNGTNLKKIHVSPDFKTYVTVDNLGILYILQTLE
row,SMILES,"activity change, negative = activation"
1,O=c1[nH]cnc2c1c(-c1ccccc1)cn2-c1ccc(F)cc1,-47% (active)
2,COc1cccc(C(=O)Nc2ccc(N3CCCC3)cc2)c1,-89.7% (active)
3,CCCCN(CCCC)CCC(O)c1cc2c(Cl)cc(Cl)cc2c2cc(C(F)(F)F)ccc12 (stereo not drawn),48.9%
4,OC(CNCC1CCCO1)Cn1c2ccc(Br)cc2c2cc(Br)ccc21 (stereo not drawn),43.4%
5,CCOc1ccc(N=C2NC(=O)S/C2=C\c2ccc(O)cc2)cc1,-72% (active)
6,Clc1ccc(C2=CSC3=Nc4cccc5cccc(c45)N23)cc1,90%
7,CCN1C(=NCc2ccc(OC)cc2)N[C@@H](CCc2ccccc2)[C@H](C(=O)NCc2ccc(OC)cc2)[C@H]1C,40.4%
8,C#CCOCCOCCOCCNc1nc(N2CCN(C(=O)CCCCCCCCCCNC(=O)Cn3cc(CCCCCN)nn3)CC2)nc(N2CCN(C(=O)CCCCCCCCCCNC(=O)[C@H](CO)n3cc(CCCSC)nn3)CC2)n1,60.7%
9,Cc1cc2oc3ccc(NCCC4CCCN4C)cc3c(=O)c2cc1C (stereo not drawn),46.9%
10,Oc1c(C=Nc2cccc3nsnc23)ccc2ccccc12,95.8%
11,COc1ccc2c(c1)CCNC2Cc1ccc(OC)c(O)c1 (stereo not drawn),-42.7% (active)
12,CC(C)c1ccccc1OCC(O)CN(CC(O)COc1cccc2ccccc12)C(C)C (stereo not drawn),57.3%
13,C=CC1=C(C(=O)O)N2C(=O)[C@@H](NC(=O)/C(=N\OCC(=O)O)c3csc(N)n3)[C@H]2SC1,-78% (active)
14,O=C(CSc1ccc(-c2ccc(-n3cccn3)cc2)nn1)Nc1ccc([N+](=O)[O-])cc1,-70.1% (active)
15,NC[C@H](Cc1ccccc1)NCCc1cc(C(F)(F)F)cc(C(F)(F)F)c1,60.8%
16,CCc1nn(CCCN2CCN(c3cccc(Cl)c3)CC2)c(=O)n1CCOc1ccccc1,23.5%
17,Cc1ccc(C(=O)N/N=C\c2cc(Br)c(Br)o2)cn1,75.4%
18,O=C(N/N=C\c1cccnc1)c1cc(-c2ccccc2)nc2c(Cl)cccc12,40.1%
19,Oc1ccc(N=Cc2c(O)ccc3ccccc23)cc1,87.2%
20,O=C(Nc1cccc(-c2nc3ccccc3[nH]2)c1)c1ccc(C(=O)Nc2cccc(-c3nc4ccccc4[nH]3)c2)cc1,-44% (active)
21,N#Cc1c(N2CCCCC2)nc(N)c2c(N)nc(SCC(=O)O)cc12,96%
22,O=c1cc(N2CCCCC2)c(-c2ccccc2)nn1Cc1cccc(F)c1,44%
23,CCC(C)(C)c1ccc(OCC(=O)N(C)C)c(C(C)(C)CC)c1,56.5%
24,Cc1nn(CC(=O)Nc2ccc(C#N)cc2)c(C)c1[N+](=O)[O-],-116% (active)
25,O=C(NCc1ccccn1)c1ccc2nc(-c3ccco3)c(-c3ccco3)nc2c1,60.6%
26,C=CCNC(=O)c1ccc(C)c(Br)c1,-44.1% (active)
27,Cc1c(-c2nn(C)c(=O)c3ccccc23)oc2ccc(F)cc2c1=O,82%

row,SMILES,"activity change, negative = activation"
1,Cc1cc(C)n(-c2nc(SCC(=O)N3CCCC3)c3c4c(sc3n2)CCCC4)n1,43.6%
2,CC(C)CC[n+]1ccn(C2=C([O-])c3ccccc3C(=O)/C2=N\S(=O)(=O)c2ccccc2)c1,55.3%
3,CC(C)OCCCNC(=S)N1CCC(C(=O)c2ccc3c(c2)OCCO3)CC1,-164% (active)
4,CCOC(=O)N1CCC(NC(=O)C(C)n2c3ccccc3c3cnn(C)c(=O)c32)CC1 (stereo not drawn),44.6%
5,O=C(CCNS(=O)(=O)c1ccccc1)NCCSc1ccc(Br)cc1,58.6%
6,COc1cc(C2C(C#N)=C(N)Oc3n[nH]c(-c4ccccn4)c32)cc(OC)c1OC (stereo not drawn),-84.8% (active)
7,COc1ccc(/C=C2/C(=O)N(c3ccccc3)N=C2C)c(OC)c1,80.1%
8,CC(=O)N=c1ncn(CC(COC(C)=O)OC(C)=O)c2nc[nH]c12 (stereo not drawn),74.2%
9,CCCCNC(=O)C(C)N(CCN(C)C)C(=O)CCCCCN1C(=O)NC(c2ccc(Cl)cc2)C(C(=O)OCc2ccccc2)=C1C (stereo not drawn),67.1%
10,CCCCCCc1cc2cc(-c3nnc(-c4ccccc4)o3)c(=O)oc2cc1O,67.8%
11,COCC(C)OC(=O)c1c(N)n(CCCN2CCOCC2)c2nc3ccccc3nc12 (stereo not drawn),50.9%
12,Cc1cc(NC(=O)c2cccc(N3C(=O)CCC3=O)c2)no1,-110% (active)
13,CC(=O)NC(=S)NNC(=O)c1ccc(Br)cc1,-56.7% (active)
14,O=c1[nH]c2c(c(=O)n1Cc1ccccc1)CCC2,-300% (active)
15,Cc1ccsc1/C=N/NC(=O)Cc1cc(=O)[nH][nH]1,58.3%
16,Cc1oc2c(c1C(=O)N1CCOCC1)C(=O)c1ccccc1C2=O,65.9%
17,Cc1ccc(-c2nc(SCC(=O)Nc3ccccc3OC(F)F)c3c(C)c(C(=O)O)sc3n2)cc1,-98.5% (active)
18,CCCC(=O)Nc1nc2ccc(NC(=O)c3c(F)c(F)c(OC)c(F)c3F)cc2s1,-393% (active)
19,C#C[C@]1(O)CC[C@H]2[C@@H]3CCC4=CC(=O)CC[C@@H]4[C@H]3CC[C@@]21CC,1.24%
20,CC(=O)CCC(=O)c1ccc2ccccc2c1,-178% (active)
21,CCC(=O)Nc1c(S(=O)(=O)c2ccccc2)c2nc3ccccc3nc2n1Cc1ccccc1,49.2%
22,COc1ccc(OCCCC(=O)NCCc2ccccc2)cc1,-144% (active)
23,O=C(Cc1cc(=O)[nH][nH]1)N/N=C/c1ccccc1[N+](=O)[O-],40.8%
24,C#CCOCCOCCOCCNc1nc(N2CCN(C(=O)CCCCCCCCCCNC(=O)[C@H]([C@@H](C)CC)n3cc(CCCCN=C(N)N)nn3)CC2)nc(N2CCN(C(=O)CCCCCCCCCCNC(=O)[C@H](CO)n3cc(CCCSC)nn3)CC2)n1,59.2%
25,CC(C)n1cnc2c(NCc3ccccc3)cc(OCC3CCN(C)CC3)cc21,96.4%
26,CC(=O)Nc1ccc(Nc2cc(C)nc(Nc3ccc(NC(C)=O)cc3)n2)cc1,46.2%
